# Assay results from ChEMBL document CHEMBL4130342, “New semi-synthetic analogs of oleuropein show improved anticancer activity in vitro and in vivo” (Eur J Med Chem, 2017).
# Key:
# K562 = test: Antiproliferative activity against human K562 cells after 72 hrs by MTT reduction assay; type: functional, cell-based; conditions: K562, 72 h
# How it was run: (§1)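 MTT reduction assay; adherent lines left to adhere overnight, suspension lines (HL-60, K562) seeded on the day. […] Incubation was 72 h at 37°C, with MTT added for the last 4 h. OD read at 545 nm (reference 690 nm). IC50 from 100(A0-A)/A0=50; means ± SD of 3 independent experiments.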
# PBMC [1] = test: Induction of apoptosis in human PBMC assessed as necrotic cells at 150 ug/ml after 24 hrs by propidium iodide staining-based flow cytometric method (reference value: 1%); type: cell-based
# PBMC [2] = test: Induction of apoptosis in human PBMC assessed as late apoptotic cells at 400 ug/ml after 24 hrs by propidium iodide staining-based flow cytometric method (reference value: 0.6%); type: cell-based
# PBMC [3] = test: Induction of apoptosis in human PBMC assessed as late apoptotic cells at 600 ug/ml after 24 hrs by propidium iodide staining-based flow cytometric method (reference value: 0.6%); type: cell-based
# B16-F1 [4] = test: Antiproliferative activity against mouse B16-F1 cells after 72 hrs by MTT reduction assay; type: functional, cell-based; conditions: B16-F1, 72 h; how it was run: as §1
# B16-F1 [5] = test: Induction of apoptosis in mouse B16-F1 cells assessed as early apoptotic cells at 283.90 uM after 24 hrs by propidium iodide staining-based flow cytometric method (reference value: 0.5%); type: functional
# B16-F1 [6] = test: Induction of apoptosis in mouse B16-F1 cells assessed as necrotic cells at 283.90 uM after 24 hrs by propidium iodide staining-based flow cytometric method (reference value: 0.4%); type: functional
# B16-F1 [7] = test: Induction of apoptosis in mouse B16-F1 cells assessed as late apoptotic cells at 283.90 uM after 48 hrs by propidium iodide staining-based flow cytometric method (reference value: 0.5%); type: functional
# B16-F1 [8] = test: Induction of apoptosis in mouse B16-F1 cells assessed as necrotic cells at 283.90 uM after 72 hrs by propidium iodide staining-based flow cytometric method (reference value: 2.5%); type: functional
# B16-F1 [9] = test: Antitumor activity against mouse B16-F1 cells allografted in C57BL/6 mouse assessed as tumor volume at 600 ug, ip administered every other day up to day 29 measured on day 29 post last dose (reference value: 2.83 cm'3); type: functional
# How it was run: (§2)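 Male C57BL/6 mice, 6-8 weeks old, received 10^5 B16.F1 cells sc in the right flank on day 0. From day 11 (palpable tumors), 5 mice/group were randomized and given ip doses in 200 µL PBS every other day, 8 doses in total, up to day 29. Control group received PBS. Tumors were measured by caliper every two days; volume = 1/2(length × width²).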
# B16-F1 [10] = test: Antitumor activity against mouse B16-F1 cells allografted in C57BL/6 mouse assessed as tumor volume at 300 ug, ip administered every other day up to day 29 measured on day 29 post last dose (reference value: 2.83 cm'3); type: functional; how it was run: as §2
# B16-F1 [11] = test: Antitumor activity against mouse B16-F1 cells allografted in ip dosed C57BL/6 mouse assessed as tumor growth inhibition administered every other day up to day 29 measured on day 29 post last dose; type: functional, organism-based; how it was run: as §2
# Mus musculus = test: In vivo induction of tumor-reactive immune response in C57BL/6 mouse allografted with mouse B16-F1 cells assessed as splenocyte-mediated NK-sensitive mouse YAC-1 cell lysis at 300 ug, ip administered every other day up to day 29 measured on day 29 post last dose by flow cytometric method (reference value: 1.2 to 1.7); type: functional
# How it was run: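 Male C57BL/6 mice (6-8 wk) were injected sc in the right flank with 10⁵ B16.F1 cells in PBS on day 0. From day 11, when tumors were palpable, they received ip doses in 200 µL PBS every other day (8 doses; 5 mice/group). On day 29, splenocytes were co-cultured unstimulated with targets at E:T 100:1 for 6 h at 37°C. CD107a/b MFI was read by flow cytometry, 2 mice/group tested individually.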
structure (smiles),measurement,setting,value
C/C=C1/[C@H](O[C@@H]2O[C@H](CO)[C@@H](O)[C@H](O)[C@H]2O)OC=C(C(=O)OC)[C@H]1CC(=O)OCCc1ccc(O)c(O)c1 [OLEUROPEIN],IC50,K562,64.7 µM
same,Activity,PBMC [1],2.5%
same,Activity,PBMC [2],3%
same,Activity,PBMC [3],12.4%
same,IC50,B16-F1 [4],284 µM
same,Activity,B16-F1 [5],9.3%
same,Activity,B16-F1 [6],2.1%
same,Activity,B16-F1 [7],9.8%
same,Activity,B16-F1 [8],21.8%
same,Activity,B16-F1 [9],2.33 cm3
same,Activity,B16-F1 [10],2.41 cm3
same,TGI,B16-F1 [11],Dose-dependent effect
same,Flu intensity,Mus musculus,2.3 - 2.7
